Hits are enriched below; roughly 12% of the tested compounds scored in any of these assays.
Rad51 HR inh – Rad51 (human) homologous recombination inhibition; Q06609; hRad51 DNA strand exchange, fluorescence dequenching; inhibition, % at 10 µM; actives 0.085% (n = 200,000);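 active = inhibition above 40% at the single screening dose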;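 note: 0% = DMSO control wells and 100% = blanks with heterologous ssDNA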
Target sequence (Q06609 whole entry, looked up): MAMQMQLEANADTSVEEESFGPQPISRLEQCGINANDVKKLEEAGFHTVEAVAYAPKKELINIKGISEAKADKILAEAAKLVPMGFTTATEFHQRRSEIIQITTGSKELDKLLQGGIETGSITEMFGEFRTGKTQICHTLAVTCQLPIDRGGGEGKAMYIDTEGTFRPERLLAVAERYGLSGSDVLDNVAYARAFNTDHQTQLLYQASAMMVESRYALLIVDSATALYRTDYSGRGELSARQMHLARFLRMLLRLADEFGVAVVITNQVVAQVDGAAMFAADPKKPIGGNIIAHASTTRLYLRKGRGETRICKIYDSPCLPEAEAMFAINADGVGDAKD
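material = hRad51 filaments on single-stranded DNA | timing = filaments 15 min 37 °C, then compound 30 min | signal = FRET fluorescence dequenching, excitation 485 nm, emission 520 nm | benchmarks = control wells and blank wells on each plate | evaluation = percent inhibition relative to plate controls and blanks | compound = 10 µM final, single point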
CHOP inh – CHOP inhibition in unfolded protein response; CHO-K1 CHOP-promoter luciferase, tunicamycin-induced, 15-18 h; inhibition, % at 10 µM; actives 3.8% (n = 220,000); AID 2732;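 active = compounds that reduced the stress-induced luciferase reporter signal by more than about 70% of percent inhibition, limit read from the data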;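 note: 0% = tunicamycin plus vehicle and 100% = wells without tunicamycin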
PKD1 inh – blocks activity of human protein kinase D1. Q15139. PKD1 kinase fluorescence polarization assay. inhibition, % (concentration not given with the values). actives 0.056% (n = 200,000)
Wee1 degr inh – inhibitors of human Wee1 degradation; P30291; actives 1.2% (n = 220,000); AID 1321; HeLa Luc-Wee1K328M stability, luciferase luminescence; 100% = proteasome inhibitor MG132 effect; reporter increase, % at 5 µM;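 active = activation above the mean of all tested compounds plus 3 SD, set per screening run, cut at about 8.8% in these data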;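 note: cells exposed to compound for 20 h before luminescence read; 0% = DMSO alone and 100% = MG132 at 30 µM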
Arbovirus anti – antivirals against arbovirus infection; actives 0.37% (n = 200,000); arbovirus infection cell-based antiviral screen; AID 1251; inhibition, % at 10 µM; in the data active = inhibition above about 30%
L major viab – reduces viability of Leishmania major promastigotes; resazurin fluorescence viability; inhibition, % at 10 µM; actives 9% (n = 200,000); AID 1063;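 note: promastigotes grown with compound for 44 hours at 28 °C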
Wee1 degr conf – human Wee1 degradation inhibition, confirmation | HeLa Luc-Wee1K328M degradation, luminescence; vehicle 0%, proteasome-blocked wells 100% | shares compounds with Wee1 degr inh | activation, % at 5 µM | actives 4% (n = 1,100); in the data active = activation above about 8.9%
* = called active by the depositor. Cut-off read from the data, not from the text of the source, unless noted: active = inhibition above about 50%; inactive = the rest.

For CC(C)CN1CCN(Cc2nc3ccccc3s2)CC1CCO (stereo unspecified) the results were Rad51 HR inh 6.5, CHOP inh 7.5, PKD1 inh -4.6, Wee1 degr inh -0.6, Arbovirus anti -13.4 and L major viab 6.5.
`O=S(=O)(c1ccc(Oc2ncnc3scc(-c4ccccc4)c23)cc1)N1CCOCC1` gave Rad51 HR inh -12.3, CHOP inh -7.8, PKD1 inh -0.4, Wee1 degr inh 18.5*, Arbovirus anti -1.0, L major viab -9.3 and Wee1 degr conf 0.0.
CCOC(=O)C(Cc1ccccc1)NC(=O)Cn1nnc(-c2ccc(SC)cc2)n1 (stereo unspecified) was read as Rad51 HR inh -9.9, CHOP inh 58.1, PKD1 inh -8.8, Wee1 degr inh 13.0*, Arbovirus anti 8.6, L major viab -4.8 and Wee1 degr conf 4.4.
For COC(=O)/C=C/c1ccc(OC(=O)OC)c(OC(=O)OC)c1 the results were Rad51 HR inh 5.0, CHOP inh 7.8, PKD1 inh 3.2, Wee1 degr inh 12.2*, Arbovirus anti -17.0, L major viab 40.3 and Wee1 degr conf 0.8.
Cc1cccc(N2C(=O)CS/C2=N\NC(=O)c2ccc(Br)cc2)c1C was read as Rad51 HR inh 2.8, CHOP inh 11.7, PKD1 inh 5.4, Wee1 degr inh 0.8, Arbovirus anti 8.2 and L major viab 5.2.
For COc1ccc(-c2c(C(F)(F)F)nn(C)c2NC(C)=O)cc1 the results were CHOP inh 10.0 and Wee1 degr inh 5.7.
`COc1cccc(Sc2ccccc2CN(C)C)c1` gave Rad51 HR inh 6.5, CHOP inh 43.5, PKD1 inh 3.4, Wee1 degr inh 0.6, Arbovirus anti 0.2 and L major viab 6.4.
COc1ccc(/C=N/NC(=O)c2ccc3ccccc3c2)cc1OS(=O)(=O)c1ccc(NC(C)=O)cc1 was read as Rad51 HR inh -1.4, CHOP inh -13.9, PKD1 inh -1.1, Wee1 degr inh 14.4*, Arbovirus anti -25.6, L major viab 11.1 and Wee1 degr conf 13.0*.
NC(=O)N/N=C/c1cn(-c2ccccc2)nc1-c1cccs1 was read as Rad51 HR inh 2.9, CHOP inh 4.9, PKD1 inh -2.1, Wee1 degr inh 15.7*, Arbovirus anti -11.4, L major viab 2.7 and Wee1 degr conf 2.8.
For Cc1cc(N2CCCC2)nc(N2C3CCC2CC(O)(c2ccc(F)cc2)C3)n1 (stereo unspecified) the results were Rad51 HR inh 18.4, CHOP inh -1.9, PKD1 inh 4.3, Wee1 degr inh 16.4*, Arbovirus anti -6.0, L major viab 27.3 and Wee1 degr conf -3.0.
Screening CC(C)c1nc2ccc(NC(=O)C3CCCCC3)cc2[nH]1 returned Rad51 HR inh -14.5, CHOP inh 2.4, PKD1 inh -3.8, Wee1 degr inh 1.4, Arbovirus anti 5.0 and L major viab 4.9.
For COc1ccc(NC(=O)c2csc3c2CCCCC3)c(OC)c1 the results were Rad51 HR inh -10.5, CHOP inh 33.0, PKD1 inh -12.3, Wee1 degr inh -1.1, Arbovirus anti -12.1 and L major viab 9.9.
O=C(CN1N=C(c2ccc(Cl)cc2)CCC1=O)NCc1cccs1 was read as Rad51 HR inh -2.1, CHOP inh 12.7, PKD1 inh 2.8, Wee1 degr inh 11.7*, Arbovirus anti 5.3, L major viab -4.3 and Wee1 degr conf -1.7.
For O=C(CC1C(=O)N(c2ccccc2)C(=S)N1c1ccccc1)c1ccc(Br)cc1 (stereo unspecified) the results were CHOP inh 38.1, PKD1 inh -2.1, Wee1 degr inh 67.0*, Arbovirus anti -3.4, L major viab 50.9* and Wee1 degr conf 0.6.
Screening N#Cc1cnc(SCCc2ccccc2)nc1N returned Rad51 HR inh -17.0, CHOP inh 54.1, PKD1 inh -2.0, Wee1 degr inh 27.7*, Arbovirus anti -21.3, L major viab 7.4 and Wee1 degr conf 2.3.
For Cc1ccc(Nc2nc(N)c([N+](=O)[O-])c(NCCO)n2)cc1C the results were Rad51 HR inh 20.8, CHOP inh 18.9 and Wee1 degr inh 4.3.
For COC(=O)c1ccc(COc2ccccc2/C=C(\C#N)C(=O)Nc2ccccc2C)cc1 the results were Rad51 HR inh 4.0, CHOP inh 7.7, PKD1 inh -3.2, Wee1 degr inh 20.3*, Arbovirus anti 0.9, L major viab -1.5 and Wee1 degr conf -0.6.
Screening COc1ccc(-c2noc(CCC(=O)NCc3cc(Br)ccc3OC)n2)cc1 returned Rad51 HR inh 7.8, CHOP inh 45.4, PKD1 inh -1.7, Wee1 degr inh -0.5, Arbovirus anti 11.8 and L major viab -1.4.
`COC(=O)CC1=NN(c2ccc(OC)cc2)C(=O)C1` gave Rad51 HR inh -4.2, CHOP inh 12.2, PKD1 inh 0.6, Wee1 degr inh 11.6*, Arbovirus anti 0.7, L major viab -2.4 and Wee1 degr conf 2.3.
CN(C)C(CNc1ncnc2sc3c(c12)CCCCC3)c1ccco1 (stereo unspecified) was read as Rad51 HR inh -6.2, CHOP inh 31.0, PKD1 inh -10.7, Wee1 degr inh 34.5*, Arbovirus anti -11.8, L major viab 13.1 and Wee1 degr conf 4.9.
`COc1cc(SC)ccc1C(=O)Nc1ccc2c(c1)OCO2` gave Rad51 HR inh 7.2, CHOP inh 19.6, PKD1 inh -7.2, Wee1 degr inh 13.0*, Arbovirus anti -1.8, L major viab 16.9 and Wee1 degr conf 2.9.
CCCCn1c(N)c(N(CC)C(=O)c2cc(OC)cc(OC)c2)c(=O)[nH]c1=O was read as Rad51 HR inh 9.8, CHOP inh 6.7, PKD1 inh 0.8, Wee1 degr inh 11.3*, Arbovirus anti 5.6, L major viab -4.4 and Wee1 degr conf -3.3.
Screening COc1cc(C)c(N)cc1C(C)C returned Rad51 HR inh -7.4, CHOP inh -13.8, PKD1 inh -13.7, Wee1 degr inh 18.7*, Arbovirus anti 0.9, L major viab -2.3 and Wee1 degr conf -0.6.
Screening N#Cc1c2ccccc2nc2ccccc12 returned Rad51 HR inh 11.6, CHOP inh 7.2 and Wee1 degr inh 4.0.
For CC(O)CNCCOc1ccccc1-c1ccccc1 (stereo unspecified) the results were CHOP inh 4.5, PKD1 inh 0.8, Wee1 degr inh 1.0, Arbovirus anti -0.5 and L major viab -1.8.
Screening CC(CCCC(C)(C)O)CC1C2=C(CCCC2=O)OC2=C1C(=O)CCC2 (stereo unspecified) returned Rad51 HR inh 3.4, CHOP inh 19.2, PKD1 inh -3.8, Wee1 degr inh 1.9, Arbovirus anti 4.1 and L major viab -4.5.
